The nature of data set [1]: Intrinsic clearance in human liver microsomes in presence of UGT. The class given is ADME, Microsome. The method, boiled down: (§1)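 UGT pathway: human gut or liver microsomes at 0.5 mg protein/mL with 2 mM UDPGA, alamethicin and 1 mM MgCl2, pH 7.1. Compound depletion measured by LC–MS/MS in duplicate time-course incubations; intrinsic clearance expressed per mg protein.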
(In general: Liver microsomes are vesicles of endoplasmic reticulum, rich in cytochrome P450 enzymes.)

A short description of data set [2]: Intrinsic clearance in human gut microsomes in presence of NADPH. It is filed as ADME, Microsome. The method, boiled down: (§2)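 Pooled human microsomes (gut or liver) at 0.5 mg protein/mL with 1 mM NADPH, pH 7.4 (P450 pathway). Compound loss followed by LC–MS/MS in duplicate time-course incubations; intrinsic clearance given per mg protein.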
For data set [3], the target named is T1, Cannabinoid receptor 1 (Homo sapiens, UniProt P21554). The experiment in a line: Antagonist activity against human CB1 receptor. The class given is functional.
Data set [4] in a line: Intrinsic clearance in human gut microsomes in presence of UGT. It is filed as ADME, Microsome. The method, boiled down: as §1
Data set [5] is described as follows: Intrinsic clearance in human liver microsomes in presence of NADPH. The class given is ADME, Microsome. The method, boiled down:
as §2

The test system of data set [6] is Mus musculus. Nature of the data set: Inhibition of WIN55212-2-induced hypothermia in po dosed mouse assessed as change in rectal temperature administered 15 mins before WIN55212-2 challenge measured after 75 mins. The class given is functional. The conditions noted are these: read-out: ID50 (the source's name). The method, boiled down: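 Antagonist or vehicle (5% mulgofen in saline, 10 mL/kg) given orally 75 min before rectal temperature reading. WIN 55,212-2 mesylate (10 mL/kg) given sc 60 min before the reading, at its time of maximal hypothermia. Metal probe with vaseline inserted about 1.5 cm; highest temperature stable for 10 s recorded. ID50 reported with confidence interval.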

The target of data set [7] is T1, Cannabinoid receptor 1. Nature of the data set: biochemical. The class given is cell-based, CHO.

The structures appear in SMILES notation.

T1 sequence (P21554 whole entry): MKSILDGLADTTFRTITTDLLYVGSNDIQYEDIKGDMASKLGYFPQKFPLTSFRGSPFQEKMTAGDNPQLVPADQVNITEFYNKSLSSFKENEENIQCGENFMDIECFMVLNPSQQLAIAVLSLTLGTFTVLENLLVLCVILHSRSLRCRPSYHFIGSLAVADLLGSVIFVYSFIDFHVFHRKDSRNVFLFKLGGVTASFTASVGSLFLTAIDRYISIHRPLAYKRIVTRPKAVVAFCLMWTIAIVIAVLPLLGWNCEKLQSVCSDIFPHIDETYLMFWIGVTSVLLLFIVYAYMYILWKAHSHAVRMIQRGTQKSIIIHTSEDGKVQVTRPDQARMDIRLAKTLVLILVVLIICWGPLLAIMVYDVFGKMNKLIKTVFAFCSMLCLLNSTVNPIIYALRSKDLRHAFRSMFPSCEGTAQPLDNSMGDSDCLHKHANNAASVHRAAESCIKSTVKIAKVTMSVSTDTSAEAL

As to `CC(O)C1(CNC(=O)c2cc3cc(C#N)ccc3n2Cc2cccc(OC(F)(F)F)c2)CCCC1` (centres undefined), the intrinsic clearance (microsomal CLint) (in general, the rate of metabolic loss divided by the concentration) is 9 µL/min/mg in data set [1], 99 µL/min/mg in data set [2], less than 6 µL/min/mg in data set [4] and 505 µL/min/mg in data set [5]. In addition, in data set [3], the IC50 (commonly the concentration needed to halve the response being measured) was 5.13 nM.
The corresponding values for `CCOc1ccc(OC(F)(F)F)cc1Cn1c(C(=O)NCC(C)(C)CO)cc2cc(C#N)ccc21` are 20 µL/min/mg, less than 6 µL/min/mg, 103 µL/min/mg, 103 µL/min/mg and 8.32 nM.
Taken in the same sequence, the figures for `CC(C)(CO)CNC(=O)c1cc2cc(C#N)ccc2n1Cc1cc(Cl)cc(Cl)c1` were 22 µL/min/mg, less than 6 µL/min/mg, 98 µL/min/mg, 103 µL/min/mg and 5.37 nM.
For `COc1ccc(Cl)cc1Cn1c(C(=O)NCC(C)(C)CO)cc2cc(C#N)ccc21`, the microsomal CLint in data set [1] was 10 µL/min/mg; in data set [2], less than 6 µL/min/mg; in data set [4] it was 63 µL/min/mg; in data set [5], 83 µL/min/mg. For the same compound, the half-maximal inhibitory concentration (IC50) in data set [3] was 2 nM.
Regarding `COc1ccc(Br)cc1Cn1c(C(=O)NCC(C)(C)CO)cc2cc(C#N)ccc21`, the intrinsic clearance (microsomal CLint) in data set [1] is 23 µL/min/mg; in data set [2], less than 6 µL/min/mg; in data set [4], 94 µL/min/mg; in data set [5] it was 104 µL/min/mg. This compound also had an IC50 in data set [3] of 0.776 nM.
With `COc1ccc(C)cc1Cn1c(C(=O)NCC(C)(C)CO)cc2cc(C#N)ccc21`, the intrinsic clearance (microsomal CLint) in data set [1] was 23 µL/min/mg; in data set [2], less than 6 µL/min/mg; in data set [4], 64 µL/min/mg; in data set [5] it was 191 µL/min/mg. For the same compound, in data set [3], it took 0.759 nM to reach half-maximal inhibition (IC50).
The corresponding values for `Cc1ccc(C(F)(F)F)cc1Cn1c(C(=O)NCC(C)(C)CO)cc2cc(C#N)ccc21` are 16 µL/min/mg, less than 6 µL/min/mg, 102 µL/min/mg, 180 µL/min/mg and 0.513 nM.
The corresponding values for `Cc1ccc(Cl)cc1Cn1c(C(=O)NCC(C)(C)CO)cc2cc(C#N)ccc21` are 23 µL/min/mg, less than 6 µL/min/mg, 124 µL/min/mg, 119 µL/min/mg and 0.575 nM.
Taken in the same sequence, the figures for `Cc1ccc(C)c(Cn2c(C(=O)NCC(C)(C)CO)cc3cc(C#N)ccc32)c1` were 29 µL/min/mg, less than 6 µL/min/mg, 124 µL/min/mg, 257 µL/min/mg and 0.631 nM.
For `CCCOc1cccc(Cn2c(C(=O)NCC(C)(C)CO)cc3cc(C#N)ccc32)c1`, the intrinsic metabolic clearance (microsomal CLint) in data set [1] was 10 µL/min/mg; in data set [2], 13 µL/min/mg; in data set [4] it was 45 µL/min/mg; in data set [5], 156 µL/min/mg. Besides, the IC50 in data set [3] is 1.55 nM.
The corresponding values for `COc1ccc(OC(F)(F)F)cc1Cn1c(C(=O)NCC2(CO)CC2)cc2cc(C#N)ccc21` are 18 µL/min/mg, less than 6 µL/min/mg, 51 µL/min/mg, 139 µL/min/mg and 5.13 nM.
As to `COc1ccc(C(F)(F)F)cc1Cn1c(C(=O)NCC2(CO)CC2)cc2cc(C#N)ccc21`, the intrinsic clearance (microsomal CLint) in data set [1] was 7 µL/min/mg; in data set [2], less than 6 µL/min/mg; in data set [4], 49 µL/min/mg; in data set [5] it was 155 µL/min/mg. This compound gave a concentration for half-maximal inhibition (IC50) in data set [3] of 1.32 nM.
The corresponding values for `COc1ccc(C(C)(C)C)cc1Cn1c(C(=O)NCC2(CO)CC2)cc2cc(C#N)ccc21` are less than 6 µL/min/mg, less than 6 µL/min/mg, 26 µL/min/mg, 188 µL/min/mg and 1.48 nM.
The corresponding values for `COc1ccc(Cl)cc1Cn1c(C(=O)NCC2(CO)CCC2)cc2cc(C#N)ccc21` are 34 µL/min/mg, less than 6 µL/min/mg, 179 µL/min/mg, 196 µL/min/mg and 2.57 nM.
`Cc1ccc(F)cc1Cn1c(C(=O)NCC2(CO)CCC2)cc2cc(C#N)ccc21`: the microsomal CLint in data set [1] was 49 µL/min/mg; in data set [2], less than 6 µL/min/mg; in data set [4], 175 µL/min/mg; in data set [5] it was 190 µL/min/mg. Moreover, the half-maximal inhibitory concentration (IC50) in data set [3] was 4.9 nM.
As for `COc1ccc(C(F)(F)F)cc1Cn1c(C(=O)NCC(C)(C)O)cc2cc(C#N)ccc21`, the ED50 in data set [6] was more than 10 µmol/kg. The inhibition constant Ki – broadly, a measure of affinity in units of concentration, obtained from inhibition or displacement – in data set [7] was 7.59 nM. Besides, the microsomal CLint in data set [1] was less than 6 µL/min/mg; in data set [2], less than 6 µL/min/mg; in data set [4], less than 6 µL/min/mg; in data set [5], 7 µL/min/mg. In addition, 11.5 nM corresponded to half-maximal inhibition in data set [3] (IC50).
On to `CC(C)(O)CCNC(=O)c1cc2cc(C#N)ccc2n1Cc1cccc(OC(F)(F)F)c1`, for which the ED50 in data set [6] turned out to be 9.67 µmol/kg. Moreover, the Ki in data set [7] is 5.01 nM. Moreover, the intrinsic metabolic clearance (microsomal CLint) in data set [1] is less than 6 µL/min/mg; in data set [2] it was less than 6 µL/min/mg; in data set [4] it was 9 µL/min/mg; in data set [5] it was 9 µL/min/mg. The compound also had an IC50 in data set [3] of 13.5 nM.
Take `CC(O)CCNC(=O)c1cc2cc(C#N)ccc2n1Cc1cccc(OC(F)(F)F)c1` (centres undefined): the microsomal CLint is less than 6 µL/min/mg in data set [1], less than 6 µL/min/mg in data set [2], less than 6 µL/min/mg in data set [4] and 113 µL/min/mg in data set [5]. For the same compound, half-maximal inhibition in data set [3] (IC50) was put at 8.91 nM.
Turning to `N#Cc1ccc2c(c1)cc(C(=O)NCCC(O)C(F)(F)F)n2Cc1cccc(OC(F)(F)F)c1` (centres undefined), the intrinsic metabolic clearance (microsomal CLint) is 31 µL/min/mg in data set [1], 26 µL/min/mg in data set [2], less than 6 µL/min/mg in data set [4] and 59 µL/min/mg in data set [5]. For the same compound, the IC50 in data set [3] is 8.13 nM.
As to `N#Cc1ccc2c(c1)cc(C(=O)NCCC(O)(C(F)(F)F)C(F)(F)F)n2Cc1cccc(OC(F)(F)F)c1`, the microsomal CLint was 24 µL/min/mg in data set [1], less than 6 µL/min/mg in data set [2], less than 6 µL/min/mg in data set [4] and 20 µL/min/mg in data set [5]. The compound further gave a 50% inhibitory concentration (IC50) in data set [3] of 6.03 nM.
For `COc1ccc(C(F)(F)F)cc1Cn1c(C(=O)NCCC2(O)CCC2)cc2cc(C#N)ccc21`, the intrinsic clearance (microsomal CLint) in data set [1] was less than 6 µL/min/mg; in data set [2], less than 6 µL/min/mg; in data set [4], less than 6 µL/min/mg; in data set [5], 88 µL/min/mg. For the same compound, in data set [3], the IC50 is 1.48 nM.
As to `N#Cc1ccc2c(c1)cc(C(=O)NCCC1(O)CCC1)n2Cc1cccc(OC(F)(F)F)c1`, the microsomal CLint is less than 6 µL/min/mg in data set [1], less than 6 µL/min/mg in data set [2], less than 6 µL/min/mg in data set [4] and 78 µL/min/mg in data set [5]. In addition, in data set [3], the IC50 is 2.63 nM.
Turning to `COc1ccc(Br)cc1Cn1c(C(=O)NCCCO)cc2cc(C#N)ccc21`, the microsomal CLint in data set [1] is less than 6 µL/min/mg; in data set [2], less than 6 µL/min/mg; in data set [4] it was less than 6 µL/min/mg; in data set [5], 41 µL/min/mg. The compound further gave an IC50 in data set [3] of 9.33 nM.
As to `Cc1c(C(=O)NN2CCCCC2)nn(-c2ccc(Cl)cc2Cl)c1-c1ccc(Cl)cc1` [RIMONABANT], in data set [6], the ED50 was found to be 1.29 µmol/kg. The microsomal CLint was less than 6 µL/min/mg in data set [1], less than 6 µL/min/mg in data set [2], less than 6 µL/min/mg in data set [4] and 69 µL/min/mg in data set [5].

The values are drawn from ChEMBL document CHEMBL1759935, “Pharmacokinetic optimisation of novel indole-2-carboxamide cannabinoid CB1 antagonists” (Bioorg Med Chem Lett, 2011).
